Screens deposited in PubChem by several laboratories.
CAL PDZ FP-1 = CAL PDZ (human) peptide binding inhibition. Q9HD26. inhibition, % at 24.9 µM. purified CAL PDZ, TMR-peptide fluorescence polarization, 1 h. 300,000 tested, 0.92% active. AID 602252;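 active means mean inhibition of at least 30% with at least half of replicates also reaching 30%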;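 further: 0% = DMSO neutral control and 100% = excess unlabeled competitor peptide PRC23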
SR-BI DiI-HDL act = SR-BI HDL lipid transfer activation; CHO ldlA[mSR-BI] cells, DiI-HDL uptake fluorescence, 3 h; 100 = double the neutral-control signal; activation, % at 12.5 µM; 320,000 tested, 0.096% active; AID 504775;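 active means mean replicate activation of at least 60% and every replicate at or above 60%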;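 further: 0% = median plate neutral-control signal and 100% = twice that signal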
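Assay system: CHO ldlA[mSR-BI] cells, LDL receptor-null, SR-BI overexpressing; medium: Ham's F12 with 0.5% BSA, HEPES 25 mM, pH 7.4; also added: DiI-HDL 10 µg/mL; timing: 3 h uptake period with compound, 37 °C; signal: DiI fluorescence, bottom read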
SR-BI DiI inh = blocks mouse SR-BI lipid uptake from DiI-HDL. Q61009. ldlA[mSR-BI] CHO cells, DiI-HDL uptake fluorescence, 3 h. inhibition, % at 12.5 µM. 320,000 tested, 0.96% active;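 active means mean replicate inhibition of at least 70% and a set share of replicates each scoring 70 or more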;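 further: 0% = median of neutral control wells and 100% = median of positive control wells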
Target sequence (Q61009 whole entry, looked up): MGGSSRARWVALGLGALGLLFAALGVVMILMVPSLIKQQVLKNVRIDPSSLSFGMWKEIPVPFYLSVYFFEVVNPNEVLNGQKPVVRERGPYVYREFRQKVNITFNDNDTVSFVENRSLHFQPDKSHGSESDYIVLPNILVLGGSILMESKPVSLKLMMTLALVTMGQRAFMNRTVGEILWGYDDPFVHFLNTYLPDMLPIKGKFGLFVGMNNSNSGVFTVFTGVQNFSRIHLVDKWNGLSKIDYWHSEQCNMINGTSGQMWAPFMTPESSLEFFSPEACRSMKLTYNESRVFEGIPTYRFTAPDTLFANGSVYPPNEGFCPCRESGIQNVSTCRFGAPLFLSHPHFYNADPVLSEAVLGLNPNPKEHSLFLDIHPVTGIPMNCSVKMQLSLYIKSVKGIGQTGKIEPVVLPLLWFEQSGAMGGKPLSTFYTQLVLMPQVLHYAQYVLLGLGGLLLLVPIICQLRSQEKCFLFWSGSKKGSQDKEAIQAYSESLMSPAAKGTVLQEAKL
ATG4B inhibitor = blocks human ATG4B protease cleavage of LC3 substrate; inhibition, % at 8.33 µM; ATG4B cleavage of LC3-PLA2, NBD-HPC fluorescence, 1 h; Q9Y4P1; 340,000 tested, 0.51% active; AID 504462; in the data active means inhibition above about 40%
CAL PDZ FP-2 = blocks peptide binding to human CAL PDZ domain. Q9HD26. inhibition, % at 20 µM. 330,000 tested, 0.02% active. purified CAL PDZ, TMR-peptide fluorescence polarization, 1 h;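 active means highest replicate inhibition of at least 40%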;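 further: plate controls were DMSO neutral control wells for no effect and unlabeled competitor peptide control wells for full effect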
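Material – purified CerCALP PDZ construct · Detection – FP readout, S and P plane fluorescence · Measure – percent inhibition from loss of millipolarization · Controls – unlabelled peptide for full inhibition, DMSO wells as neutral · Probe or stimulus – TMR-labelled reporter peptide T*-PRC34 bound in PDZ groove · Times – 1 h at RT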
Starred values were filed as active, the others as inactive; i = inactive; . = not tested or not shown. This is a sample that favours compounds with a hit; in the whole collection about 2.3% have one here.

SMILES | CAL PDZ FP-1 | SR-BI DiI-HDL act | SR-BI DiI inh | ATG4B inhibitor | CAL PDZ FP-2
COc1ccccc1-c1ccc(SCc2ccc(C)cc2)nn1 | 1 | -7 | 7 | 1 | -2
CCCCNC(=O)CSc1nc(CCC)nc2ccccc12 | 30* | 1 | -1 | -6 | 0
CC(C)C[C@@H](CN)NC(=O)c1nc[nH]c1C(=O)N[C@@H](C)C(=O)CNC[C@H](C)NC(=O)c1nc[nH]c1C(=O)N[C@@H](CC(C)C)C(=O)O | -3 | 16 | -16 | 4 | 1
Cc1ccc(C(=O)Nc2ccc(N3CCN(C(=O)c4ccco4)CC3)cc2)c(Cl)c1 | 1 | -85 | 85* | -15 | -2
CCCCN1CCc2c([nH]c3c(C)cccc23)C1=O | 72* | -14 | 14 | -7 | -1
O=c1cc(CN2CCN(Cc3ccccc3)CC2)c2ccc(O)cc2o1 | -3 | . | . | 4 | -1
COc1cc2ccccc2cc1C(=O)Nc1nnc(-c2ccncc2)o1 | -1 | 29 | -29 | 2 | -3
Cc1ccccc1NS(=O)(=O)c1cc(C(=O)Nc2cccc([N+](=O)[O-])c2)ccc1C | -2 | -72 | 72* | -17 | 0
CCOC(=O)c1[nH]ncc1[C@@H]1C[C@H]2CN(Cc3cccc(Cl)c3)C(=O)[C@]23CCCN13 | 46* | -19 | 19 | -3 | -1
CCN1C(=O)/C(=C/C=C2\C=CN(CC)c3ccccc32)SC1=S | -1 | -140 | 140* | 6 | 0
COc1cccc(CC(=O)NC2CCSc3ccccc32)c1 (stereo not given) | 4 | 4 | -4 | 4 | -2
CCCCNc1ccc2c(c1)C1CC2CCN1C(=O)OCc1ccccc1 (stereo not given) | -3 | 8 | -8 | 15 | 0
CC1=C(C)/C(=N\OS(=O)(=O)c2ccc(C)cc2)C=CC1=O | 0 | -91 | 91* | -5 | -2
COc1ccc(O)c(C(=O)c2coc(=N)c(C(=O)Nc3ccc(SC(F)F)cc3)c2)c1 | 40* | -76 | 76* | 5 | -1
O=C(N/N=C/c1cc(Cl)cc(Cl)c1O)c1ccncc1 | 0 | -132 | 132* | -1 | -4
O=C(CCNC(=O)C1CCN(S(=O)(=O)c2ccccc2)CC1)NCc1cccc(C(F)(F)F)c1 | 1 | -27 | 27 | -4 | 0
COCCn1c(SCC(=O)Nc2ccc(OC)c(S(N)(=O)=O)c2)nc2ccccc2c1=O | 41* | -23 | 23 | -4 | 0
CCCCC1OC23CCCCC2C(C#N)(C(=N)O3)C1(C#N)C#N (stereo not given) | 4 | 81* | -81 | -11 | 1
CN(CC(=O)Nc1ccc(F)c(F)c1F)C(=O)c1ccc2c(c1)OCCO2 | 18 | 8 | -8 | -1 | -1
CC(C)(C)C(=O)Nc1ccccc1C(=O)Nc1ccncc1 | 0 | 8 | -8 | -2 | -1
CN(c1ccccc1)S(=O)(=O)c1ccc(NC(=O)CC(=O)c2ccccc2)cc1 | -3 | 10 | -10 | 9 | -1
O=C(CNC(=O)c1ccccc1)OCC(=O)c1ccccc1Cl | 49* | 21 | -21 | -3 | 0
Cc1cc2oc(=O)cc(CN3CCOCC3)c2cc1C(C)C | 62* | -13 | 13 | -2 | -1
O=C(OCC#CCSc1nnc(-c2cccc3ccccc23)o1)c1cccc2[nH]ccc12 | -4 | 3 | -3 | -15 | -1
COc1ccc(N(CC(O)CN2CCOCC2)S(=O)(=O)c2ccccc2)cc1 (stereo not given) | -8 | 21 | -21 | -5 | -1
SMILES | CAL PDZ FP-1 | SR-BI DiI-HDL act | SR-BI DiI inh | ATG4B inhibitor | CAL PDZ FP-2
COc1ccccc1-n1cnc2cc(NCc3ccccc3O)ccc21 | -2 | -10 | 10 | 0 | 0
COc1cccc(NC(=O)N2CCN(c3cccc(C)c3C)CC2)c1 | 2 | -71 | 71* | -9 | .
O=C(c1ccco1)N1CCN(Cc2cc(=O)oc3cc(O)ccc23)CC1 | 48* | 13 | -13 | -16 | -1
CCC1(C(=O)OC)NC(c2ccco2)C2C(=O)N(c3ccc(C)cc3)C(=O)C21 (stereo not given) | -4 | 158* | -158 | -2 | .
C/C(=N\Nc1ccc([N+](=O)[O-])cc1)c1ccc(O)cc1 | -1 | -74 | 74* | 15 | 1
Cc1[nH]c2ccccc2c1C1=CC(=O)C=CC1=O | -5 | -6 | 6 | -7 | 0
CCOC(=O)/C(=C\c1ccc(OC(F)F)cc1)C1=Nn2c(nnc2-c2ccc(Cl)cc2)SC1 | -1 | -89 | 89* | -13 | -1
COc1cc2cc(CN(Cc3cccnc3)C(=O)Nc3ccccc3F)c(=O)[nH]c2cc1OC | -5 | 13 | -13 | -9 | -4
CC1CN(Cc2cc(=O)oc3cc(O)ccc23)CC(C)O1 (stereo not given) | 0 | 5 | -5 | -3 | -2
COc1cc(CN2CCC(CO)(CCOc3ccccc3)CC2)cc(OC)c1 | 5 | . | . | -8 | 0
O=C(CN(Cc1ccc(F)cc1)C(=O)c1csnn1)NC1CCCC1 | -4 | 4 | -4 | -2 | -2
CC(=O)c1cccc(NC(=O)Nc2csc3c2CCCC3)c1 | . | -75 | 75* | 13 | 0
CC(C)(Oc1ccc(Cl)cc1)C(=O)NCc1ccc(S(N)(=O)=O)cc1 | 77* | -2 | 2 | -9 | 0
O=C(CCC1CCCN(C(=O)c2cccc(F)c2)C1)N1CCN(c2ccccn2)CC1 (stereo not given) | 14 | -1 | 1 | 5 | -1
COc1c(C)cccc1C(=O)Nc1ccc(N2CCN(C(=O)c3ccccc3C)CC2)cc1 | 1 | -41 | 41 | -8 | -3
COCCNc1oc(/C=C/c2ccccc2)nc1C#N | -4 | -19 | 19 | -13 | -1
CCCCCC(=O)Nc1ccc(Cl)cn1 | -6 | 39 | -39 | -10 | 0
CCOC(=O)c1cnc2ncnn2c1N | 52* | 25 | -25 | -5 | 0
COc1cc(-c2cc(C(=O)Nc3cccc(C(C)=O)c3)c3ccccc3n2)cc(OC)c1OC | -6 | -85 | 85* | -10 | -2
C/C(=N\N1C(=O)CSC1=S)c1ccc(Br)cc1 | 44* | 11 | -11 | -8 | -2
COc1ccc(C(=O)N/N=C(\C)c2ccc(NC(=O)Cc3ccccc3)cc2)c(OC)c1 | 0 | -53 | 53 | -2 | -3
COCCCn1c(SCC(=O)Nc2ccc(NC(=O)c3ccco3)c(OC)c2)nc2ccccc2c1=O | -2 | -74 | 74* | -13 | -2
C=CCn1c(COc2ccc(OC)cc2)nnc1SC(C)C(=O)NC1CC1 (stereo not given) | -2 | -5 | 5 | -4 | -2
Cc1cc(C)cc(OCC(=O)OCC(=O)NCCC2=CCCCC2)c1 | -6 | 20 | -20 | 8 | -1
O=S(=O)(c1ccc(Cl)cc1)N1CCSC1c1ccco1 (stereo not given) | 164* | -23 | 23 | 2 | 14
CCCCCCC(=O)Nc1ccc(Br)cn1 | 63* | -16 | 16 | -11 | -2
